Measured values taken from ChEMBL document CHEMBL1145806, “Discovery and structural modification of inhibitors of methionine aminopeptidases from Escherichia coli and Saccharomyces cerevisiae” (J Med Chem, 2003).
pIC50: −log10 of the molar value. Converted amounts (≈) assume the structure as drawn.

Columns and labels:
[1] = molecular target: T1, Methionine aminopeptidase 1 (Saccharomyces cerevisiae S288c, UniProt Q01662); test: Inhibitory activity against type I methionine aminopeptidase from Saccharomyces cerevisiae
T1 sequence (Q01662 whole entry): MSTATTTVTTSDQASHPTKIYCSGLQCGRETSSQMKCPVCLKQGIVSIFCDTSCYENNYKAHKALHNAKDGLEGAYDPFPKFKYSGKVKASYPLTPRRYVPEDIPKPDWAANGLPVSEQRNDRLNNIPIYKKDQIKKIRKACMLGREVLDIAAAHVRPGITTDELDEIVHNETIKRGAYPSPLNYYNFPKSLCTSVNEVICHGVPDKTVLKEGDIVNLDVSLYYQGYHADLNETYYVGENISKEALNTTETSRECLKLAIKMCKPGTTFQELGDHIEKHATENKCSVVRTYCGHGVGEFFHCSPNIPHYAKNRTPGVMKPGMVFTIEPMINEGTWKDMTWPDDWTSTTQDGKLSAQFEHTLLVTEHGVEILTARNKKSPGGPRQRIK
Outline: (§1)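 Co(II)-activated enzyme: preincubated 30 min in 25 mM HEPES pH 7.5, 150 mM KCl, 15 mM methionine, 500 μM CoCl2. Chromogenic assay in 50 mM MOPS pH 7.0 with 1 mM DTNB and 100 μM thiopeptolide Met-S-Gly-Phe-OH. Final enzyme was 150 nM for EcMetAP1 and 330 nM for ScMetAP1. Hydrolysis read at 412 nm for 60 s. IC50 from inhibitor dilutions, […].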

Escherichia coli [2] = test: Selectivity of inhibitory activity of Methionine aminopeptidase 1 from Escherichia coli to Methionine aminopeptidase 1 from Saccharomyces cerevisiae
[3] = molecular target: T2, Methionine aminopeptidase (Escherichia coli K-12, UniProt P0AE18); test: Inhibitory activity against Methionine aminopeptidase 1 from Escherichia coli; outline: as §1
T2 sequence (P0AE18 whole entry): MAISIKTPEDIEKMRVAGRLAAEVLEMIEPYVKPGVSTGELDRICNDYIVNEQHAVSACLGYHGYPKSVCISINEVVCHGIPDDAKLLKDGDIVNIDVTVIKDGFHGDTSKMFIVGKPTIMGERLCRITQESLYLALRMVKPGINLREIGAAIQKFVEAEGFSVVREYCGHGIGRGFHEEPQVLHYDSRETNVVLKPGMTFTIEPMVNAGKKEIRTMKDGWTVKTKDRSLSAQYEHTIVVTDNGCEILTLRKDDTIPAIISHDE

Escherichia coli [4] = test: Antibacterial activity against enteropathogenic Escherichia coli ATCC 25922 was determined after 24 hr; assay type: functional; details: ATCC 25922, 24 h
Pseudomonas aeruginosa = test: Antibacterial activity against Pseudomonas aeruginosa ATCC 27853 was determined after 24 hr; assay type: functional; details: ATCC 27853, 24 h
Staphylococcus aureus = test: Antibacterial activity against Staphylococcus aureus ATCC 25923 was determined after 24 hr; assay type: functional; details: ATCC 25923, 24 h

Row | Structure (SMILES) | pIC50 [1] | Ratio (Escherichia coli [2]) | pIC50 [3] | MIC (Escherichia coli [4]) | MIC (Pseudomonas aeruginosa) | MIC (Staphylococcus aureus)
1 | O=C(Nc1cccnc1C(=O)Nc1nccs1)c1ccccc1 | < 4.00 | < 0.0089 | 6.05 | – | – | –
2 | CCC(=O)Oc1cccnc1C(=O)Nc1nccs1 | 6.42 | 14 | 5.27 | 250 µg/mL (≈ 902 µM) | 500 µg/mL (≈ 1800 µM) | 125 µg/mL (≈ 451 µM)
3 | O=C(Oc1cccnc1C(=O)Nc1nccs1)c1ccc(F)cc1 | 4.21 | 0.018 | 5.96 | – | – | –
4 | CCCCCC(=O)Nc1cccnc1C(=O)Nc1nccs1 | 6.21 | 0.61 | 6.42 | – | – | –
5 | C=C(C)CC(=O)Nc1cccnc1C(=O)Nc1nccs1 | 5.33 | 0.032 | 6.82 | – | – | –
6 | CC(C)(C)C(=O)Nc1cccnc1C(=O)Nc1nccs1 | 6.47 | 1.59 | 6.27 | – | – | –
7 | CC(C)(C)C(=O)Oc1cccnc1C(=O)Nc1nccs1 | 6.11 | 0.87 | 6.17 | – | – | –
8 | O=C(Nc1nccs1)c1ncccc1NC(=O)C1CCCCC1 | < 4.00 | < 0.0087 | 6.06 | – | – | –
9 | COc1ccccc1/C=C/C(=O)Oc1cccnc1C(=O)Nc1nccs1 | 5.00 | 0.21 | 5.68 | – | – | –
10 | CC(C)=CC(=O)Nc1cccnc1C(=O)Nc1nccs1 | 6.11 | 0.29 | 6.66 | – | – | –
11 | C=CCC(=O)Nc1cccnc1C(=O)Nc1nccs1 | 6.42 | 0.34 | 6.89 | 125 µg/mL (≈ 434 µM) | 500 µg/mL (≈ 1730 µM) | 62.5 µg/mL (≈ 217 µM)
12 | CCCCCC(=O)Oc1cccnc1C(=O)Nc1nccs1 | 5.76 | 0.59 | 5.99 | – | – | –
13 | O=C(Cc1ccccc1)Oc1cccnc1C(=O)Nc1nccs1 | 6.70 | 2.7 | 6.27 | – | – | –
14 | COc1ccccc1C(=O)Oc1cccnc1C(=O)Nc1nccs1 | 6.26 | 3.1 | 5.77 | – | – | –
15 | O=C(Oc1cccnc1C(=O)Nc1nccs1)c1ccccc1F | 4.80 | 0.052 | 6.08 | – | – | –
16 | O=C(Oc1cccnc1C(=O)Nc1nccs1)c1cccc([N+](=O)[O-])c1 | < 4.00 | < 0.006 | 6.22 | – | – | –
17 | O=C(Oc1cccnc1C(=O)Nc1nccs1)c1cccc(F)c1 | < 4.00 | < 0.0095 | 6.02 | – | – | –
18 | O=C(Cc1ccccc1)Nc1cccnc1C(=O)Nc1nccs1 | 6.09 | 0.49 | 6.40 | – | – | –
19 | O=C(Nc1nccs1)c1ncccc1O | 5.31 | 0.38 | 5.73 | – | – | –
20 | CO[C@@H]1[C@H](OC(=O)/C=C/C=C/C=C/C=C/C(=O)O)CC[C@]2(CO2)[C@H]1[C@@]1(C)O[C@@H]1CC=C(C)C [FUMAGILLIN] | < 4.00 | – | < 4.00 | – | – | –
21 | O=C(Oc1cccnc1C(=O)Nc1nccs1)c1ccccc1[N+](=O)[O-] | < 4.00 | < 0.021 | 5.68 | – | – | –
22 | COc1cccc(C(=O)Oc2cccnc2C(=O)Nc2nccs2)c1[N+](=O)[O-] | 5.52 | 0.56 | 5.77 | – | – | –

Row | Structure (SMILES) | pIC50 [1] | Ratio (Escherichia coli [2]) | pIC50 [3] | MIC (Escherichia coli [4]) | MIC (Pseudomonas aeruginosa) | MIC (Staphylococcus aureus)
23 | O=C(Nc1nccs1)c1ccccn1 | 5.15 | 0.71 | 5.30 | 12.5 µg/mL (≈ 60.9 µM) | 250 µg/mL (≈ 1220 µM) | 2 µg/mL (≈ 9.74 µM)
24 | CC(=O)Oc1ccccc1C(=O)Oc1cccnc1C(=O)Nc1nccs1 | 4.82 | 0.11 | 5.80 | – | – | –
25 | O=C(Oc1cccnc1C(=O)Nc1nccs1)c1ccc(F)c(Br)c1 | 5.47 | 0.74 | 5.60 | – | – | –
26 | CCCC[C@@H](N)[C@H](O)C(=O)N[C@@H](C)C(=O)N[C@@H](CC(C)C)C(=O)OC | 4.02 | – | 4.64 | – | – | –
27 | O=CNc1cccnc1C(=O)Nc1nccs1 | 6.49 | 1 | 6.48 | 125 µg/mL (≈ 503 µM) | 500 µg/mL (≈ 2010 µM) | 62.5 µg/mL (≈ 252 µM)
28 | C/C=C(\C)C(=O)Oc1cccnc1C(=O)Nc1nccs1 | 6.41 | 11 | 5.36 | – | – | –
29 | CC(C)COC(=O)Nc1cccnc1C(=O)Nc1nccs1 | 4.27 | 0.036 | 5.72 | – | – | –
30 | O=C(Oc1cccnc1C(=O)Nc1nccs1)c1ccccc1 | 5.99 | 1.2 | 5.91 | – | – | –
31 | O=C(Nc1cccnc1C(=O)Nc1nccs1)c1ccccc1F | < 4.00 | < 0.0028 | 6.55 | 250 µg/mL (≈ 730 µM) | 250 µg/mL (≈ 730 µM) | 15.6 µg/mL (≈ 45.6 µM)
32 | CCC(=O)Nc1cccnc1C(=O)Nc1nccs1 | 6.46 | 0.74 | 6.59 | – | – | –
33 | O=C(Oc1cccnc1C(=O)Nc1nccs1)c1ccccc1I | 6.05 | 1.5 | 5.89 | – | – | –
34 | O=C(Nc1cccnc1C(=O)Nc1nccs1)c1ccc(F)cc1 | < 4.00 | < 0.0136 | 5.87 | – | – | –
35 | O=C(Nc1nccs1)c1ncccc1OC(=O)C1CCCCC1 | 6.49 | 7.5 | 5.62 | – | – | –
36 | C/C=C(\C)C(=O)Nc1cccnc1C(=O)Nc1nccs1 | 4.96 | 0.026 | 6.55 | – | – | –
37 | Nc1cccnc1C(=O)Nc1nccs1 | 4.48 | 0.052 | 5.77 | – | – | –
38 | O=C(Nc1cccnc1C(=O)Nc1nccs1)c1cccc(F)c1 | < 4.00 | < 0.0071 | 6.15 | – | – | –
39 | CC(C)=CCC(=O)Nc1cccnc1C(=O)Nc1nccs1 | 6.85 | 1.71 | 6.62 | – | – | –
40 | O=C(Nc1nccs1)c1ncccc1NC(=O)C(F)(F)F | 5.31 | 0.069 | 6.47 | – | – | –
41 | CC(C)=CCCC(=O)Nc1cccnc1C(=O)Nc1nccs1 | 6.51 | 2 | 6.21 | – | – | –
42 | CC(C)(C)OC(=O)Nc1cccnc1C(=O)Nc1nccs1 | 5.47 | 0.054 | 6.74 | – | – | –
43 | CC(C)=CC(=O)Oc1cccnc1C(=O)Nc1nccs1 | 6.31 | 5.3 | 5.59 | – | – | –
